The values that follow come from ChEMBL document CHEMBL1131003, “Nonsymmetric P2/P2' cyclic urea HIV protease inhibitors. Structure-activity relationship, bioavailability, and resistance profile of monoindazole-substituted P2 analogues” (J Med Chem, 1998).

One test relates to MT2. Briefly: Antiviral potency evaluated by measuring accumulation of viral RNA transcripts 3 days after infection of MT-2 cells with HIV-1 RF. In kind it is functional. The settings on record: Homo sapiens, MT2, 72 h.
The target in test [1] is Human immunodeficiency virus type 1 protease (Human immunodeficiency virus 1, UniProt Q72874). As to the kind of experiment: Inhibitory activity against HIV protease. In outline: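 Ki for HIV protease, measured by cleavage of a fluorescent substrate with HPLC analysis, following the earlier method.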

`Nc1ccc(CN2C(=O)N(Cc3ccc4[nH]ncc4c3)[C@H](Cc3ccccc3)[C@H](O)[C@@H](O)[C@H]2Cc2ccccc2)cc1F` returned an IC90 in the test with MT2 of 7 nM. Further, in test [1], the Ki was determined as 0.036 nM.

In the case of `O=C(Nc1ccccn1)c1cccc(CN2C(=O)N(Cc3cccc(C(=O)Nc4ccccn4)c3)[C@H](Cc3ccccc3)[C@H](O)[C@@H](O)[C@H]2Cc2ccccc2)c1`, the 90% effect concentration (IC90) in the test on MT2 was 2.8 nM.

The compound `O=C1N(Cc2cccc(Cn3nccn3)c2)[C@H](Cc2ccccc2)[C@H](O)[C@@H](O)[C@@H](Cc2ccccc2)N1Cc1ccc2[nH]ncc2c1` returned an IC90 in the test on MT2 of 32 nM. This compound also yielded a Ki in test [1] of 0.081 nM.

Consider `Nc1ccc(CN2C(=O)N(Cc3ccc4[nH]ncc4c3)[C@H](Cc3ccccc3)[C@H](O)[C@@H](O)[C@H]2Cc2ccccc2)cc1-n1nccn1`, for which the IC90 with MT2 was 12 nM. For the same compound, the Ki in test [1] came out at 0.059 nM.

`NC(=O)c1cccc(CN2C(=O)N(Cc3cccc(C(N)=O)c3)[C@H](Cc3ccccc3)[C@H](O)[C@H]2CCc2ccccc2)c1`: the IC90 in the test with MT2 was determined as 35 nM.

With `Nc1ccc(CN2C(=O)N(Cc3ccc4[nH]ncc4c3)[C@H](Cc3ccccc3)[C@H](O)[C@@H](O)[C@H]2Cc2ccccc2)cc1-n1ccnn1`, in the test on MT2, the 90% effect level (IC90) was put at 38 nM. Further, affinity in test [1] was put at a Ki of 0.034 nM.

For `NC(=O)c1cccc(CN2C(=O)N(Cc3cccc(C(N)=O)c3)[C@H](Cc3ccccc3)[C@H](O)[C@@H](O)[C@H]2Cc2ccccc2)c1`, the IC90 in the test on MT2 worked out at 709 nM.

Take `O=C1N(Cc2cccc(Cn3ccnn3)c2)[C@H](Cc2ccccc2)[C@H](O)[C@@H](O)[C@@H](Cc2ccccc2)N1Cc1ccc2[nH]ncc2c1`: the concentration for an effect of 90% (IC90) in the test on MT2 came to 30 nM. The compound further returned a Ki in test [1] of 0.11 nM.

`Nc1cc(CN2C(=O)N(Cc3ccc4[nH]ncc4c3)[C@H](Cc3ccccc3)[C@H](O)[C@@H](O)[C@H]2Cc2ccccc2)ccc1F` returned a 90% effect concentration (IC90) with MT2 of 14 nM. The same compound yielded a Ki in test [1] of 0.018 nM.

Regarding `O=C1N(Cc2cccc(Cn3cncn3)c2)[C@H](Cc2ccccc2)[C@H](O)[C@@H](O)[C@@H](Cc2ccccc2)N1Cc1ccc2[nH]ncc2c1`, the IC90 in the test on MT2 was determined as 35 nM. Also, the Ki in test [1] amounted to 0.054 nM.

In turn, `O=C1N(Cc2ccc3[nH]ncc3c2)[C@H](Cc2ccccc2)[C@H](O)[C@@H](O)[C@@H](Cc2ccccc2)N1Cc1ccc2[nH]ncc2c1` yielded an IC90 in the test with MT2 of 7 nM.

On to `O=C(Cc1cccs1)c1cccc(CN2C(=O)N(Cc3ccc4[nH]ncc4c3)[C@H](Cc3ccccc3)[C@H](O)[C@@H](O)[C@H]2Cc2ccccc2)c1`, for which the 90% effect level in the test with MT2 (IC90) was put at 18 nM. Moreover, affinity in test [1] was put at a Ki of 0.23 nM.

In turn, `O=C(Cn1cccn1)c1cccc(CN2C(=O)N(Cc3ccc4[nH]ncc4c3)[C@H](Cc3ccccc3)[C@H](O)[C@@H](O)[C@H]2Cc2ccccc2)c1` yielded an IC90 with MT2 of 15 nM. The same compound registered a Ki in test [1] of 0.063 nM.

In the case of `NC(=O)c1cc(CN2C(=O)N(Cc3ccc4[nH]ncc4c3)[C@H](Cc3ccccc3)[C@H](O)[C@@H](O)[C@H]2Cc2ccccc2)ccc1F`, it took 14 nM to reach the 90% level in the test on MT2 (IC90). The affinity in test [1] corresponds to a Ki of 0.018 nM.

Compound `O=C(Nc1ccccn1)c1cccc(CN2C(=O)N(Cc3ccc4[nH]ncc4c3)[C@H](Cc3ccccc3)[C@H](O)[C@@H](O)[C@H]2Cc2ccccc2)c1` had an IC90 in the test on MT2 of 5 nM. This compound yielded a Ki in test [1] of 0.051 nM.

In the test on MT2, `O=C1N(Cc2ccc(F)c(NCc3nc4ccccc4[nH]3)c2)[C@H](Cc2ccccc2)[C@H](O)[C@@H](O)[C@@H](Cc2ccccc2)N1Cc1ccc2[nH]ncc2c1` registered an IC90 of 30 nM. The compound further yielded a Ki in test [1] of 0.028 nM.

The compound `N=C(NO)c1cccc(CN2C(=O)N(Cc3cccc(/C(N)=N/O)c3)[C@H](CCc3ccccc3)[C@@H](O)[C@H]2Cc2ccccc2)c1` gave an IC90 in the test on MT2 of 49 nM.

Turning to `O=C(O)c1cccc(CN2C(=O)N(Cc3ccc4[nH]ncc4c3)[C@H](Cc3ccccc3)[C@H](O)[C@@H](O)[C@H]2Cc2ccccc2)c1`, in the test on MT2, it took 750 nM to reach the 90% level (IC90). Further, in test [1], the Ki was found to be 0.049 nM.

In the test with MT2, `COC(=O)Cc1cccc(CN2C(=O)N(Cc3ccc4[nH]ncc4c3)[C@H](Cc3ccccc3)[C@H](O)[C@@H](O)[C@H]2Cc2ccccc2)c1` showed an IC90 of 32 nM. Also, in test [1], the affinity corresponds to a Ki of 0.11 nM.

In the test on MT2, `CN(C)c1cccc(CN2C(=O)N(Cc3ccc4[nH]ncc4c3)[C@H](Cc3ccccc3)[C@H](O)[C@@H](O)[C@H]2Cc2ccccc2)c1` yielded an IC90 of 39 nM. This compound also yielded a Ki in test [1] of 0.23 nM.

For the compound `Cc1cccc(NC(=O)c2cccc(CN3C(=O)N(Cc4ccc5[nH]ncc5c4)[C@H](Cc4ccccc4)[C@H](O)[C@@H](O)[C@H]3Cc3ccccc3)c2)n1`, in the test with MT2, the IC90 came to 3 nM. In test [1], this compound came in with a Ki of 0.04 nM.

As to `O=C1N(Cc2ccc3ccccc3c2)[C@H](Cc2ccccc2)[C@H](O)[C@@H](O)[C@@H](Cc2ccccc2)N1Cc1ccc2ccccc2c1`, it took 3900 nM to reach the 90% level in the test on MT2 (IC90). This lies in the single-digit micromolar range.

`O=C1N(Cc2cccc(CCO)c2)[C@H](Cc2ccccc2)[C@H](O)[C@@H](O)[C@@H](Cc2ccccc2)N1Cc1ccc2[nH]ncc2c1` yielded a concentration for an effect of 90% (IC90) in the test on MT2 of 17 nM. This compound also showed a Ki in test [1] of 0.05 nM.

As for `O=C1N[C@H](Cc2ccccc2)[C@H](O)[C@@H](O)[C@@H](Cc2ccccc2)N1Cc1ccc2[nH]ncc2c1`, the 90% effect level in the test on MT2 (IC90) was put at 550 nM. In other words, the sub-micromolar range.

In the test on MT2, `O=C(Nc1nccs1)c1cccc(CN2C(=O)N(Cc3cccc(C(=O)Nc4nccs4)c3)[C@H](Cc3ccccc3)[C@H](O)[C@@H](O)[C@H]2Cc2ccccc2)c1` gave an IC90 of 4.2 nM.

In the test on MT2, `Cc1ccc(CN2C(=O)N(Cc3ccc4[nH]ncc4c3)[C@H](Cc3ccccc3)[C@H](O)[C@@H](O)[C@H]2Cc2ccccc2)cc1N` displayed an IC90 of 15 nM. In test [1], this compound showed an inhibitory constant (Ki) of 0.05 nM.

As for `O=C(Cn1ccnn1)c1cccc(CN2C(=O)N(Cc3ccc4[nH]ncc4c3)[C@H](Cc3ccccc3)[C@H](O)[C@@H](O)[C@H]2Cc2ccccc2)c1`, in the test with MT2, the IC90 turned out to be 30 nM. This compound displayed an inhibitory constant (Ki) in test [1] of 0.021 nM.

Regarding `O=C(Cn1nccn1)c1cccc(CN2C(=O)N(Cc3ccc4[nH]ncc4c3)[C@H](Cc3ccccc3)[C@H](O)[C@@H](O)[C@H]2Cc2ccccc2)c1`, the IC90 with MT2 stood at 15 nM. The compound further yielded a Ki in test [1] of 0.046 nM.

`CCNC(=O)c1cccc(CN2C(=O)N(Cc3cccc(C(=O)NCC)c3)[C@H](Cc3ccccc3)[C@H](O)[C@@H](O)[C@H]2Cc2ccccc2)c1` returned an IC90 with MT2 of 138 nM.

With `O=C1N(Cc2cccc(O)c2)[C@H](Cc2ccccc2)[C@H](O)[C@@H](O)[C@@H](Cc2ccccc2)N1Cc1ccc2[nH]ncc2c1`, the IC90 in the test on MT2 was determined as 36 nM. Besides, the affinity in test [1] corresponds to a Ki of 0.045 nM.

As to `O=C1N(Cc2cccc(Cn3cccn3)c2)[C@H](Cc2ccccc2)[C@H](O)[C@@H](O)[C@@H](Cc2ccccc2)N1Cc1ccc2[nH]ncc2c1`, in the test with MT2, the 90% effect level (IC90) was put at 46 nM. Also, in test [1], the affinity, expressed as Ki, was 0.17 nM.

Turning to `CNC(=O)c1cccc(CN2C(=O)N(Cc3cccc(C(=O)NC)c3)[C@H](Cc3ccccc3)[C@H](O)[C@@H](O)[C@H]2Cc2ccccc2)c1`, it took 81 nM to reach the 90% level in the test with MT2 (IC90).

In the test on MT2, `O=C1N(Cc2ccc3[nH]ncc3c2)[C@H](CCc2ccccc2)[C@@H](O)[C@@H](Cc2ccccc2)N1Cc1ccc2[nH]ncc2c1` had an IC90 of 6 nM. The Ki in test [1] worked out at 0.023 nM.

Compound `O=C(Nc1nc2ccccc2[nH]1)c1cccc(CN2C(=O)N(Cc3cccc(C(=O)Nc4nc5ccccc5[nH]4)c3)[C@H](Cc3ccccc3)[C@H](O)[C@@H](O)[C@H]2Cc2ccccc2)c1` showed an IC90 in the test on MT2 of 5.1 nM.

By IC90 is commonly meant the point of the concentration-response curve where the effect stands at 90%. In general, Ki refers to a measure of affinity in units of concentration, obtained from inhibition or displacement. A high value points to a looser hold on the target.
